From ChEMBL document CHEMBL1148779, “Synthesis and biological evaluation of imidazoquinoxalinones, imidazole analogues of pyrroloiminoquinone marine natural products” (J Med Chem, 2007)
Active and inactive are the calls of the source. No cut-off for these calls is given here.

What was measured:
[1] = (§1) Growth inhibition of NCI60 cells; type: functional; conditions: Homo sapiens; for TGI: read-out: Log TGI (converted)
Homo sapiens = species: Homo sapiens; assay: Inhibition of human recombinant topoisomerase 2
Method in brief: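 Relaxation assay with recombinant human topoisomerase II (p170), 4 units, and 0.25 µg supercoiled pRYG DNA. Buffer: 50 mM Tris pH 8.0, 120 mM KCl, 10 mM MgCl2, 0.5 mM DTT, 0.5 mM ATP. Drug was added in varying amounts for 45 min at 37 °C. Reactions were stopped with SDS and proteinase K, then extracted with chloroform/isoamyl alcohol. Products were run on a 1% agarose gel and stained with ethidium bromide. Etoposide was the positive control.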

NCI60 = assay: as §1; type: functional; conditions: Homo sapiens
[2] = Toxicity in mouse at 400 mg/kg, ip; type: organism-based; set-up: dose 400 mg/kg, route intraperitoneal; conditions: in vivo
Method in brief: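 Acute toxicity in mice: the drug was formulated so that 400 mg/kg IP was given in 1 mL. Single IP doses of 400, 200 and 100 mg/kg were given (1, 0.5, 0.25 mL/mouse), using the body weight and strain planned for the hollow fiber assay. Mice were followed for 14 days for morbidity (body weight loss) and mortality. If mice died, the dose was halved serially in single mice until a tolerated dose was reached.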

MDA-MB-231 = assay: Growth inhibition of human MDA-MB-231 cells; type: functional
MDA-MB-435 = assay: Growth inhibition of human MDA-MB-435 cells; type: functional
BT-549 = assay: Growth inhibition of human BT549 cells; type: functional
MDA-N = assay: Growth inhibition of human MDA-N cells; type: functional
HCT-116 = assay: Inhibition of human HCT116 cells; type: functional, cell-based
Method in brief: (§2)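 MTT assay. HCT-116 cells were grown in McCoy's 5a with 10% FBS and 2 mM L-glutamine. A-431 cells were grown in DMEM with 10% FBS and 4 mM L-glutamine. Cells were plated at 10 000/well and dosed after 24 h. HCT-116 was tested at 0.3–100 µM and A-431 at 0.1–100 µM, for 48 h at 37 °C. MTT (final 0.3 mg/mL) was added for 3 h and formazan dissolved in DMSO. A570 was read and % cytotoxicity taken versus untreated control. Makaluvamine C at 10 µM was the positive control.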

A-431 = assay: Inhibition of human A431 cells; type: functional, cell-based; method in brief: as §2

| Compound | GI50 [1] [µM] | LC50 [1] [µM] | TGI [1] [µM] | other results |
| --- | --- | --- | --- | --- |
| O=C1C(NCCc2c[nH]c3ccccc23)=CC2=NCCn3cnc1c32 | 0.234 | 6.76 | 0.871 | Activity (Homo sapiens): Active |
| O=C1C(NCCO)=CC2=NCCn3cnc1c32 | 1.1 | 20 | 4.27 | – |
| COc1cc([C@@H]2c3cc4c(cc3[C@@H](O[C@@H]3O[C@@H]5CO[C@@H](C)O[C@H]5[C@H](O)[C@H]3O)[C@H]3COC(=O)[C@H]23)OCO4)cc(OC)c1O | – | – | – | Activity (Homo sapiens): Active |
| CC(=O)NC1=C(C)C(=O)c2nc(COC(C)=O)n3c2C1=NCC3 | – | – | – | Activity (NCI60): inactive |
| O=C1C(NCCc2ccc(O)cc2)=CC2=NCCn3cnc1c32 | 2.51 | 40.7 | 14.1 | – |
| O=C1C(NCc2ccccc2)=CC2=NCCn3cnc1c32 | 0.617 | 14.8 | 2.82 | MTD [2]: 12.5 mg/kg |
| CC(=O)NC1=C(C)C(=O)c2ncn3c2C1=NCC3 | 46.8 | – | – | Activity (NCI60): inactive |
| CC(=O)NC1=C(C)C(=O)c2nc(C)n3c2C1=NCC3 | 52.5 | – | 81.3 | GI50 (MDA-MB-231): 12.9 µM; Activity (NCI60): inactive; GI50 (MDA-MB-435): 19.1 µM; GI50 (BT-549): < 0.01 µM; GI50 (MDA-N): 18.6 µM |
| COCc1nc2c3n1CCN=C3C=C(N)C2=O | – | – | – | IC50 (HCT-116): 3 µM; IC50 (A-431): 3 µM |
| NC1=CC2=NCCn3cnc(c32)C1=O | 4.57 | 35.5 | 12.3 | – |
| O=C1C(NCCc2ccccc2)=CC2=NCCn3cnc1c32 | 0.166 | 5.5 | 1.07 | – |
